Laboratory results: ChEMBL document CHEMBL3872252, “New bithiazolyl hydrazones: Novel synthesis, characterization and antitubercular evaluation” (Bioorg Med Chem Lett, 2017)
In brackets after ≈: the same amount, converted by molar mass.

Columns and labels:
[1] = Antitubercular activity against Mycobacterium bovis BCG ATCC 35743 dormant stage measured on day 12 by nitrate reductase based two-fold dilution assay; format: functional, Mycobacterium bovis BCG str. ATCC 35743; details: Mycobacterium tuberculosis variant bovis BCG, ATCC 35743, 288 h
Pseudomonas aeruginosa [2] = test: Growth inhibition of Pseudomonas aeruginosa at 30 ug/ml; format: functional; details: read-out: GI
Escherichia coli [3] = test: Growth inhibition of Escherichia coli at 3 ug/ml; format: functional; details: read-out: GI
In short: (§1)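 Screened against Gram-negative E. coli and P. aeruginosa and Gram-positive S. aureus and B. subtilis. Compound was tested at 3 µg/ml, and the read-out is percent growth inhibition.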

[4] = Selectivity index, ratio of GI50 for human MCF7 cells to MIC90 for Mycobacterium tuberculosis H37Ra ATCC 25177 active stage; format: toxicity, cell-based; details: read-out: Selectivity Index
In short: (§2)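 Cytotoxicity was measured on human MCF-7, HCT116 and THP-1 cells by MTT assay, with paclitaxel as reference. GI50 is the concentration inhibiting 50% of cell growth. The selectivity index is GI50 for the given cell line divided by MIC90 for the given mycobacterial strain and stage.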

[5] = Selectivity index, ratio of GI50 for human THP1 cells to MIC90 for Mycobacterium bovis BCG ATCC 35743 dormant stage; format: toxicity, cell-based, THP-1; details: read-out: Selectivity Index
In short: (§3)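 Cytotoxicity was measured on human MCF-7, HCT116 and THP-1 cells by MTT assay, with paclitaxel as reference. The selectivity index is GI50 for the given cell line divided by MIC90 for the given mycobacterial strain and stage.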

[6] = Cytotoxicity against human THP1 cells by MTT assay; format: toxicity, cell-based, THP-1
[7] = Selectivity index, ratio of GI50 for human HCT116 cells to MIC90 for Mycobacterium bovis BCG ATCC 35743 dormant stage; format: toxicity, cell-based, HCT-116; details: read-out: Selectivity Index; in short: as §3
[8] = Cytotoxicity against human HCT116 cells by MTT assay; format: toxicity, cell-based, HCT-116
Pseudomonas aeruginosa [9] = test: Growth inhibition of Pseudomonas aeruginosa at 3 ug/ml; format: functional; details: read-out: GI; in short: as §1
Escherichia coli [10] = test: Antibacterial activity against Escherichia coli; format: functional
Staphylococcus aureus [11] = test: Growth inhibition of Staphylococcus aureus at 10 ug/ml; format: functional; details: read-out: GI
[12] = Selectivity index, ratio of GI50 for human MCF7 cells to MIC90 for Mycobacterium bovis BCG ATCC 35743 active stage; format: toxicity, cell-based; details: read-out: Selectivity Index; in short: as §2
Pseudomonas aeruginosa [13] = test: Growth inhibition of Pseudomonas aeruginosa at 10 ug/ml; format: functional; details: read-out: GI
[14] = Antitubercular activity against Mycobacterium tuberculosis H37Ra ATCC 25177 active stage infected in human THP1 cells measured on day 8 by nitrate reductase assay; format: functional, THP-1; details: ATCC 25177, 192 h
[15] = Selectivity index, ratio of GI50 for human THP1 cells to MIC90 for Mycobacterium bovis BCG ATCC 35743 active stage; format: toxicity, cell-based, THP-1; details: read-out: Selectivity Index; in short: as §2
Pseudomonas aeruginosa [16] = test: Antibacterial activity against Pseudomonas aeruginosa; format: functional
Bacillus subtilis [17] = test: Growth inhibition of Bacillus subtilis at 3 ug/ml; format: functional; details: read-out: GI; in short: as §1
[18] = Selectivity index, ratio of GI50 for human THP1 cells to MIC90 for Mycobacterium tuberculosis H37Ra ATCC 25177 active stage; format: toxicity, cell-based, THP-1; details: read-out: Selectivity Index; in short: as §2
[19] = Antitubercular activity against Mycobacterium bovis BCG ATCC 35743 active stage measured on day 8 by nitrate reductase based two-fold dilution assay; format: functional, Mycobacterium bovis BCG str. ATCC 35743; details: Mycobacterium tuberculosis variant bovis BCG, ATCC 35743, 192 h
Bacillus subtilis [20] = test: Antibacterial activity against Bacillus subtilis; format: functional
[21] = Antitubercular activity against Mycobacterium tuberculosis H37Ra ATCC 25177 active stage measured on day 8 by XTT reduction menadione based two-fold dilution assay; format: functional; details: ATCC 25177, 192 h
In short: (§4)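 M. tuberculosis H37Ra ATCC 25177 was exposed to 0.7–100 μg/mL in two-fold steps (0.7, 1.5, 3.1 … 100). Active stage was read after 8 days and dormant stage after 12 days of incubation. Inhibition was read by XTT reduction menadione assay (XRMA), absorbance 470 nm. MIC90 is the concentration giving ≥90% inhibition (µg/mL).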

Staphylococcus aureus [22] = test: Growth inhibition of Staphylococcus aureus at 30 ug/ml; format: functional; details: read-out: GI
Bacillus subtilis [23] = test: Growth inhibition of Bacillus subtilis at 10 ug/ml; format: functional; details: read-out: GI
[24] = Antitubercular activity against Mycobacterium tuberculosis H37Ra ATCC 25177 dormant stage measured on day 12 by XTT reduction menadione based two-fold dilution assay; format: functional; details: ATCC 25177, 288 h; in short: as §4
Escherichia coli [25] = test: Growth inhibition of Escherichia coli at 30 ug/ml; format: functional; details: read-out: GI
Bacillus subtilis [26] = test: Growth inhibition of Bacillus subtilis at 30 ug/ml; format: functional; details: read-out: GI
Staphylococcus aureus [27] = test: Growth inhibition of Staphylococcus aureus at 3 ug/ml; format: functional; details: read-out: GI; in short: as §1
[28] = Selectivity index, ratio of GI50 for human MCF7 cells to MIC90 for Mycobacterium bovis BCG ATCC 35743 dormant stage; format: toxicity, cell-based; details: read-out: Selectivity Index; in short: as §3
[29] = Antitubercular activity against Mycobacterium tuberculosis H37Ra ATCC 25177 dormant stage infected in human THP1 cells measured on day 12 by nitrate reductase assay; format: functional, THP-1; details: ATCC 25177, 288 h
[30] = Cytotoxicity against human MCF7 cells by MTT assay; format: toxicity, cell-based
[31] = Selectivity index, ratio of GI50 for human THP1 cells to MIC90 for Mycobacterium tuberculosis H37Ra ATCC 25177 dormant stage; format: toxicity, cell-based, THP-1; details: read-out: Selectivity Index; in short: as §3
[32] = Selectivity index, ratio of GI50 for human HCT116 cells to MIC90 for Mycobacterium tuberculosis H37Ra ATCC 25177 active stage; format: toxicity, cell-based, HCT-116; details: read-out: Selectivity Index; in short: as §2
Escherichia coli [33] = test: Growth inhibition of Escherichia coli at 10 ug/ml; format: functional; details: read-out: GI
Staphylococcus aureus [34] = test: Antibacterial activity against Staphylococcus aureus; format: functional
[35] = Selectivity index, ratio of GI50 for human MCF7 cells to MIC90 for Mycobacterium tuberculosis H37Ra ATCC 25177 dormant stage; format: toxicity, cell-based; details: read-out: Selectivity Index; in short: as §3
[36] = Selectivity index, ratio of GI50 for human HCT116 cells to MIC90 for Mycobacterium tuberculosis H37Ra ATCC 25177 dormant stage; format: toxicity, cell-based, HCT-116; details: read-out: Selectivity Index; in short: as §3
[37] = Selectivity index, ratio of GI50 for human HCT116 cells to MIC90 for Mycobacterium bovis BCG ATCC 35743 active stage; format: toxicity, cell-based, HCT-116; details: read-out: Selectivity Index; in short: as §2

`C/C(=N\Nc1nc(-c2ccc(C)cc2)cs1)c1sc(-c2ccccc2)nc1C` showed an IC50 [1] of 5.29 µg/mL (≈ 13.1 µM), an MIC90 [1] of 57.5 µg/mL (≈ 142 µM) and an inhibition of growth at 30 µg/mL (Pseudomonas aeruginosa [2]) of 98.8%. The inhibition of growth at 3 µg/mL (Escherichia coli [3]) was 92.2%, the selectivity ratio [4] was 1 and the selectivity ratio [5] was 2. The GI50 ([6]; THP1 cells) was over 100 µg/mL, the GI90 ([6]; thp-1) was over 100 µg/mL and the selectivity ratio [7] was 2. The GI50 ([8]; HCT116 cells) was over 100 µg/mL, the GI90 ([8]; hct-116) was over 100 µg/mL and the inhibition of growth at 3 µg/mL (Pseudomonas aeruginosa [9]) was 93.4%. It also gave an IC50 (Escherichia coli [10]) of 0.454 µg/mL (≈ 1.12 µM), an MIC (Escherichia coli [10]) of 1.43 µg/mL (≈ 3.53 µM) and an inhibition of growth at 10 µg/mL (Staphylococcus aureus [11]) of 94%. For the same compound, the selectivity ratio [12] was 5, the inhibition of growth at 10 µg/mL (Pseudomonas aeruginosa [13]) was 95.6% and the MIC90 [14] was over 100 µg/mL. It also gave a selectivity ratio [15] of 5, an IC50 (Pseudomonas aeruginosa [16]) of 0.587 µg/mL (≈ 1.45 µM) and an MIC (Pseudomonas aeruginosa [16]) of 1.53 µg/mL (≈ 3.78 µM). For the same compound, the inhibition of growth at 3 µg/mL (Bacillus subtilis [17]) was 91.3%, the selectivity ratio [18] was 1 and the IC50 [19] was 5.21 µg/mL (≈ 12.9 µM). It also gave an MIC90 [19] of 19.7 µg/mL (≈ 48.6 µM), an IC50 (Bacillus subtilis [20]) of 0.742 µg/mL (≈ 1.83 µM) and an MIC (Bacillus subtilis [20]) of 2.95 µg/mL (≈ 7.29 µM). For the same compound, the IC50 [21] was 0.16 µg/mL (≈ 0.395 µM), the MIC90 [21] was over 100 µg/mL and the inhibition of growth at 30 µg/mL (Staphylococcus aureus [22]) was 97.1%. It also gave an inhibition of growth at 10 µg/mL (Bacillus subtilis [23]) of 93.5%, an IC50 [24] of 0.075 µg/mL (≈ 0.185 µM) and an MIC90 [24] of over 100 µg/mL. The inhibition of growth at 30 µg/mL (Escherichia coli [25]) was 97%, the inhibition of growth at 30 µg/mL (Bacillus subtilis [26]) was 96.9% and the inhibition of growth at 3 µg/mL (Staphylococcus aureus [27]) was 91.9%. For the same compound, the selectivity ratio [28] was 2, the MIC90 [29] was over 100 µg/mL and the GI50 ([30]; MCF7 cells) was over 100 µg/mL. The GI90 ([30]; mcf7) was over 100 µg/mL, the selectivity ratio [31] was 1 and the selectivity ratio [32] was 1. It also gave an inhibition of growth at 10 µg/mL (Escherichia coli [33]) of 94.1%, an IC50 (Staphylococcus aureus [34]) of 0.624 µg/mL (≈ 1.54 µM) and an MIC (Staphylococcus aureus [34]) of 2.46 µg/mL (≈ 6.08 µM). The selectivity ratio [35] was 1, the selectivity ratio [36] was 1 and the selectivity ratio [37] was 5.
